Seven compounds from ChEMBL document CHEMBL1955823, “Imidazo[1,2-a]pyrazines as novel PI3K inhibitors” (Bioorg Med Chem Lett, 2012) can be followed below.

What is called inhibition is the change of the read-out against control, counted positive when it falls. A higher inhibition goes with a response far below the control. The term IC50 denotes the concentration that gives 50% inhibition. Read a low IC50 as greater potency.

The target of test [1] is T1, Inhibitor of nuclear factor kappa-B kinase subunit beta (Homo sapiens) (UniProt O14920).
T1 sequence (whole entry): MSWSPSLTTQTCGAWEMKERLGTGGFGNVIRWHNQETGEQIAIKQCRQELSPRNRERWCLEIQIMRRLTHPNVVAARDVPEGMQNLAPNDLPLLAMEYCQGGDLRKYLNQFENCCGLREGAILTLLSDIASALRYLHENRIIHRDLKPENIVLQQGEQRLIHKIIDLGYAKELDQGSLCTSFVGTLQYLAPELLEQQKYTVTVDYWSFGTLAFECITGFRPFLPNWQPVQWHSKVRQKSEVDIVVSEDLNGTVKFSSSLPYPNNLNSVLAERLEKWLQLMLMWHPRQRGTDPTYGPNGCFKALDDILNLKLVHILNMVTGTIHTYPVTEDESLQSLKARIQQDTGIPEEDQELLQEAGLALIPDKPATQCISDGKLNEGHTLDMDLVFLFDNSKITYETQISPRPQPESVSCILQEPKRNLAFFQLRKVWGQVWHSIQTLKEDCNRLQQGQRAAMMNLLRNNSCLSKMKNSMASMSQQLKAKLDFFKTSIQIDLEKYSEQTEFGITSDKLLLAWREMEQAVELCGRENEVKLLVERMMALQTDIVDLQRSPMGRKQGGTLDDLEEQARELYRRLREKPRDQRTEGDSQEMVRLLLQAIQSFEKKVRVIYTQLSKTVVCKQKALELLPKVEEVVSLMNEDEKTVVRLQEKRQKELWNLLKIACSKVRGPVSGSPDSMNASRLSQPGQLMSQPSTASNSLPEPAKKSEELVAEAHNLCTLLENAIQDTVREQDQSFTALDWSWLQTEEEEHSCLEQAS
As to the kind of experiment: Inhibition of IKK-beta at 5 to 10 uM.

In test [2] the target is Serine/threonine-protein kinase pim-2 (Homo sapiens) (UniProt Q9P1W9). Description: Inhibition of PIM2 at 5 to 10 uM.
The target of test [3] is Focal adhesion kinase 1 (Homo sapiens) (UniProt Q05397). As to the kind of experiment: Inhibition of FAK at 5 to 10 uM.
Test [4] in a line: Inhibition of PDGFR at 5 to 10 uM.
Test [5] has as its target Mast/stem cell growth factor receptor Kit (Homo sapiens) (UniProt P10721). As to the kind of experiment: Inhibition of KIT at 5 to 10 uM.
The target in test [6] is Fibroblast growth factor receptor 1 (Homo sapiens) (UniProt P11362). As to the kind of experiment: Inhibition of FGF-R1 at 5 to 10 uM.
For test [7], the target named is Epidermal growth factor receptor (Homo sapiens) (UniProt P00533). As to the kind of experiment: Inhibition of EGF-R at 5 to 10 uM.
The target in test [8] is Serine/threonine-protein kinase mTOR (Homo sapiens, UniProt P42345). Description: Inhibition of mTOR. The procedure, abridged:
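mTOR (FRAP1) kinase assay using GFP-4E-BP1 substrate and a Tb-labelled anti-phospho-4E-BP1 (Thr46) antibody in a TR-FRET format, under the manufacturer's conditions; averages of two independent experiments run in duplicate.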

Test [9] deals with PI3-kinase p110-delta/p85-alpha (Homo sapiens, UniProt O00329). Description: Inhibition of human PI3K p110delta/p85alpha. In kind it is protein-complex assay. To be noted: read-out: Ki(app).
The target in test [10] is Tyrosine-protein kinase JAK2 (Homo sapiens) (UniProt O60674). Description: Inhibition of JAK2 at 5 to 10 uM.
Test [11] deals with Receptor-type tyrosine-protein kinase FLT3 (Homo sapiens) (UniProt P36888). Description: Inhibition of FLT3 at 5 to 10 uM.
Test [12] concerns the target Ribosomal protein S6 kinase alpha-1 (Homo sapiens) (UniProt Q15418). Description: Inhibition of RPS6KA1 at 5 to 10 uM.
Test [13] has as its target Dual specificity tyrosine-phosphorylation-regulated kinase 1A (Homo sapiens) (UniProt Q13627). Description: Inhibition of DYRK1A at 5 to 10 uM.
The target of test [14] is Phosphatidylinositol 4,5-bisphosphate 3-kinase catalytic subunit gamma isoform (Homo sapiens, UniProt P48736). Description: Inhibition of human PI3K p110gamma. The following applies: read-out: Ki(app).
The target in test [15] is Insulin-like growth factor 1 receptor (Homo sapiens) (UniProt P08069). As to the kind of experiment: Inhibition of IGF1-R at 5 to 10 uM.
For test [16], the target named is T2, Serine/threonine-protein kinase 4 (Homo sapiens) (UniProt Q13043).
T2 sequence (whole entry): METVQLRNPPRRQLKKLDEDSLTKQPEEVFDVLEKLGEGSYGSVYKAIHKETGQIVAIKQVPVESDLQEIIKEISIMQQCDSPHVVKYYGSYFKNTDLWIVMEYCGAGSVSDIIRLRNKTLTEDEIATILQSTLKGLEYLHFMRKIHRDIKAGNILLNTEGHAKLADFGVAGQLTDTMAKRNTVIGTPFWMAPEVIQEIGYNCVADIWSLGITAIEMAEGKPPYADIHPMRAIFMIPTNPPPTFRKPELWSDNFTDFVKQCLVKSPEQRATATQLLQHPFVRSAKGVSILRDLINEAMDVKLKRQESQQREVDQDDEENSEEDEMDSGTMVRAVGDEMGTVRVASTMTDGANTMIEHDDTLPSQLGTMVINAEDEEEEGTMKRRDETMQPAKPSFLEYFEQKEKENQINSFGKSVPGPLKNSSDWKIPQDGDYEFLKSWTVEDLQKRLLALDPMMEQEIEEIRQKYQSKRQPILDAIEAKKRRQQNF
Description: Inhibition of MST1 at 5 to 10 uM.

Test [17] has as its target Hepatocyte growth factor receptor (Homo sapiens) (UniProt P08581). Description: Inhibition of MET at 5 to 10 uM.
The subject of test [18] is Serine/threonine-protein kinase B-raf (Homo sapiens), P15056 [V600E]. Description: Inhibition of BRAF V600E mutant at 5 to 10 uM.
Test [19] deals with Insulin receptor (Homo sapiens) (UniProt P06213). Description: Inhibition of INS-R at 5 to 10 uM.
Test [20] has as its target Serine/threonine-protein kinase PAK 1 (Homo sapiens) (UniProt Q13153). As to the kind of experiment: Inhibition of PAK1 at 5 to 10 uM.

Sequence of Serine/threonine-protein kinase B-raf (Homo sapiens), P15056 [V600E] (P15056 whole entry V600E): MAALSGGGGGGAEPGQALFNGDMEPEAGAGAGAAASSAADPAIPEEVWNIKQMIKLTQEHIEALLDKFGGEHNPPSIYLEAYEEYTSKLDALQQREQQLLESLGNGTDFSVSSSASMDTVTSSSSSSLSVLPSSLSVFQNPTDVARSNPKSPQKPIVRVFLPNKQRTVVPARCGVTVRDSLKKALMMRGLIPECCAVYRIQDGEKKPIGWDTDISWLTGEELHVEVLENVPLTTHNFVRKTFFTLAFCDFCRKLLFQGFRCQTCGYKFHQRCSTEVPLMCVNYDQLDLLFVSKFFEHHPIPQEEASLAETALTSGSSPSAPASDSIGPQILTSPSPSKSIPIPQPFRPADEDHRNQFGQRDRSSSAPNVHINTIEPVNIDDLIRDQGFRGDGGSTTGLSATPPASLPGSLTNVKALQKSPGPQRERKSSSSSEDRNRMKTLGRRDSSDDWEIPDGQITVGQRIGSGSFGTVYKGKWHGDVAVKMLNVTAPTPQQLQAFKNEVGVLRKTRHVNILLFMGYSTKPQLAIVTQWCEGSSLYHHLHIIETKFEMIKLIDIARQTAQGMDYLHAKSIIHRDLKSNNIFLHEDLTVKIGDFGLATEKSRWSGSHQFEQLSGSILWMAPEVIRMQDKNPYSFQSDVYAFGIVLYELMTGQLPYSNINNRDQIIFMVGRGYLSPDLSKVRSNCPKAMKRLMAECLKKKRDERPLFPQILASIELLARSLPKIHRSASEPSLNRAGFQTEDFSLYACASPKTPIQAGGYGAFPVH
Sequence of Ribosomal protein S6 kinase alpha-1 (Homo sapiens) (Q15418 whole entry): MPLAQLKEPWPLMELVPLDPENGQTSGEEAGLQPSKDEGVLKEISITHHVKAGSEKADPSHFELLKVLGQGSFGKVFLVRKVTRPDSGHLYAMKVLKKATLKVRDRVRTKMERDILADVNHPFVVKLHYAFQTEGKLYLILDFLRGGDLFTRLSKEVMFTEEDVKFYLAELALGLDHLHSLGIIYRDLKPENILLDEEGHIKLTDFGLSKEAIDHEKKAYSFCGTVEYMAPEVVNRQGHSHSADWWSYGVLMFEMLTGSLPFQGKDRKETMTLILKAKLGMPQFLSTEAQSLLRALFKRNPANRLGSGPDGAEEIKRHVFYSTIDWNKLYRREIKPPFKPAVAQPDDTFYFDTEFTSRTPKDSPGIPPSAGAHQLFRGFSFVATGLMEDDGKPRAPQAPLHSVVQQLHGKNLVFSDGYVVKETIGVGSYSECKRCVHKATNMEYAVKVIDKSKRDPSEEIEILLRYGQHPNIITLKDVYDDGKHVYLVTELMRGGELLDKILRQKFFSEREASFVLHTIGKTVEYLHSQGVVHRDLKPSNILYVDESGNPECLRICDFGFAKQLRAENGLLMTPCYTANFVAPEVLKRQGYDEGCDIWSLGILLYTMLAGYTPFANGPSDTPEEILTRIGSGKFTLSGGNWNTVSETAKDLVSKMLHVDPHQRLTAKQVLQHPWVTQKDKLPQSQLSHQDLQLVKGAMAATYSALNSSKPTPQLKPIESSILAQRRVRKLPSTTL
Sequence of Mast/stem cell growth factor receptor Kit (Homo sapiens) (P10721 whole entry): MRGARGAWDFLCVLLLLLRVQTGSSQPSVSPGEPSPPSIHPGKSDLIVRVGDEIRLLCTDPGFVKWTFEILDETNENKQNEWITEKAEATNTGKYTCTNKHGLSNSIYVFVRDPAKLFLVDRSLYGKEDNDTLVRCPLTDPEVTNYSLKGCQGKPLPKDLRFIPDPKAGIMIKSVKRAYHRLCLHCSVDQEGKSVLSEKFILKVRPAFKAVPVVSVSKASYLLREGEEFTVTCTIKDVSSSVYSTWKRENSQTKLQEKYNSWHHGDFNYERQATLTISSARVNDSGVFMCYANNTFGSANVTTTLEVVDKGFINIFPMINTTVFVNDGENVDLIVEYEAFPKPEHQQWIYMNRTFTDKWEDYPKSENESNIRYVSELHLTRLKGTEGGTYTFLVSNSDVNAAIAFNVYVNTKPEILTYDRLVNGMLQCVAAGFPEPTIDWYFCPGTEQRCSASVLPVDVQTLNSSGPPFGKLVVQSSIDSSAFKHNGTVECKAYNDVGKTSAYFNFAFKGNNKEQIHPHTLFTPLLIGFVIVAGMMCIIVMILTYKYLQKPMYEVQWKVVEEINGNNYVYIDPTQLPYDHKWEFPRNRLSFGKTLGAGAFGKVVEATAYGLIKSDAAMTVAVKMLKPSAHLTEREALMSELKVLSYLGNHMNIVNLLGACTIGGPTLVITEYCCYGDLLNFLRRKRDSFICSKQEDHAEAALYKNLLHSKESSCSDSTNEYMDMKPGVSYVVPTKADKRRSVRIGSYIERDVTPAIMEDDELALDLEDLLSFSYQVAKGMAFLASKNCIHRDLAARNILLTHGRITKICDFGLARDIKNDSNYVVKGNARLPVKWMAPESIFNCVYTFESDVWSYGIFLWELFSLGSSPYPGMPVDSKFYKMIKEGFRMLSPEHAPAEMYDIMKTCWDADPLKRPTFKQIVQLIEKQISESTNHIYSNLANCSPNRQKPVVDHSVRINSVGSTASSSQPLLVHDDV
Sequence of Serine/threonine-protein kinase pim-2 (Homo sapiens) (Q9P1W9 whole entry, looked up): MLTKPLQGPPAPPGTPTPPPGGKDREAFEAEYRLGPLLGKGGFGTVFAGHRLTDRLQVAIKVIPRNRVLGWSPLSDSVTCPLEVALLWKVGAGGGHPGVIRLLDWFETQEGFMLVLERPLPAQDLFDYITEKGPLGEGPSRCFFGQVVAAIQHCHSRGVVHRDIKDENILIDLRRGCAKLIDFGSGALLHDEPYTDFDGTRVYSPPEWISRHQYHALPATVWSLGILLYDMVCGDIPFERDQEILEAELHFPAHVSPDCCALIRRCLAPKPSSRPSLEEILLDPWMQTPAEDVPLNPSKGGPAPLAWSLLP
Sequence of Phosphatidylinositol 4,5-bisphosphate 3-kinase catalytic subunit gamma isoform (P48736 whole entry, canonical isoform): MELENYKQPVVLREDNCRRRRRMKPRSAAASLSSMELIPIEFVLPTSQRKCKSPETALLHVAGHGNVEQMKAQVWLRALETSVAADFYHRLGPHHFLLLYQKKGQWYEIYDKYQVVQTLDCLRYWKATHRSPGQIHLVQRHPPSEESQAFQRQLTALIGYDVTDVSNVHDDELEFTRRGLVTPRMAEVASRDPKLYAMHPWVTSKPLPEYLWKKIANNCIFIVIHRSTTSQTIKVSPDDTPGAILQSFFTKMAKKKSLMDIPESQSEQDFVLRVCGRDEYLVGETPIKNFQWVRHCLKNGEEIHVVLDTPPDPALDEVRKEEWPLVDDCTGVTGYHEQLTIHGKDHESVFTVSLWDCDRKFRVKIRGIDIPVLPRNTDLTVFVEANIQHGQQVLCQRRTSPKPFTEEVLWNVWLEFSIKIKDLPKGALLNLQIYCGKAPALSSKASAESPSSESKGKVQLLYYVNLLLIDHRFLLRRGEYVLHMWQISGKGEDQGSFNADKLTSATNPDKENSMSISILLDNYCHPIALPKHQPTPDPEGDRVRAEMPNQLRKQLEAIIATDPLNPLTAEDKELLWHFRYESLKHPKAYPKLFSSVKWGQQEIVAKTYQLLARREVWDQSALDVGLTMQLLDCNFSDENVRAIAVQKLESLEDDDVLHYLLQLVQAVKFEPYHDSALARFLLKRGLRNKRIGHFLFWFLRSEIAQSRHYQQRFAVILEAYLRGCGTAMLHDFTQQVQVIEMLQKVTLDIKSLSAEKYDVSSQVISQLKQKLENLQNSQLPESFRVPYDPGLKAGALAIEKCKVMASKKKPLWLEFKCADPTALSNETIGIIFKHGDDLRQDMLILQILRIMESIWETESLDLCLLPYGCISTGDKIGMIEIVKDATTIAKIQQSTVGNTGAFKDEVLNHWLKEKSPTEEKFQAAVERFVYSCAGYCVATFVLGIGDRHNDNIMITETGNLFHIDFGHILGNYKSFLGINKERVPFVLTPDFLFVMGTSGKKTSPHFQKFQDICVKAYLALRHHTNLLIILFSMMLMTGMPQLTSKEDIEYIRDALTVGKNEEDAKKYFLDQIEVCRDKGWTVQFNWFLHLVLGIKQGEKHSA
Sequence of Receptor-type tyrosine-protein kinase FLT3 (Homo sapiens) (P36888 whole entry): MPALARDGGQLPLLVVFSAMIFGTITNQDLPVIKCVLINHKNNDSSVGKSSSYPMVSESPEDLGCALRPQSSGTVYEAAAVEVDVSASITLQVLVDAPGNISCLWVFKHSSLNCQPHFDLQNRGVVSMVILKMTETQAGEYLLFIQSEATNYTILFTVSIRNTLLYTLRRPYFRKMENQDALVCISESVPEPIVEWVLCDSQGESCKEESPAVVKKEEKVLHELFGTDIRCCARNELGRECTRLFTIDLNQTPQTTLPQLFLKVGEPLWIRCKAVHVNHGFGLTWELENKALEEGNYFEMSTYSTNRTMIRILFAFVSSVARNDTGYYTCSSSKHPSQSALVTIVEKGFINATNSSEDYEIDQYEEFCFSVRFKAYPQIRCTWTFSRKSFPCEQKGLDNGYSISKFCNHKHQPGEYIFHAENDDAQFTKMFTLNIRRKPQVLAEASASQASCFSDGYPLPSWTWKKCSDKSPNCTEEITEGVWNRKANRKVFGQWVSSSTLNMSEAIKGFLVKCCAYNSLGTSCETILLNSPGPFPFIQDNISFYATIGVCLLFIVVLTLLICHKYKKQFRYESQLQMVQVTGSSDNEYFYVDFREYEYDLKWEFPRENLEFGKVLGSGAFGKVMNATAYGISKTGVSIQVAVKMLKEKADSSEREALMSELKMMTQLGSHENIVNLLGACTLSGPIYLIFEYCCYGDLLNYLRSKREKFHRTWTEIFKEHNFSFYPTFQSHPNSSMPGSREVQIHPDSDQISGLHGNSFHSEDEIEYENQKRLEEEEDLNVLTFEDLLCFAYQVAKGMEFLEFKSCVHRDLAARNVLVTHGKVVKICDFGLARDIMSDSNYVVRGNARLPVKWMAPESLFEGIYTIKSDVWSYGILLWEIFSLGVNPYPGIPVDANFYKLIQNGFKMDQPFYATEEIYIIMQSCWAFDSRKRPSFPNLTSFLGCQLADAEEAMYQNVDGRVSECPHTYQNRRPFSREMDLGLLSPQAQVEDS

`COCCCNC(=O)c1cn2cc(-c3cccc4[nH]ncc34)nc(N3CCOCC3)c2n1`: the inhibition was less than 50% in test [1]; less than 50% in test [2]; 50% in test [3]; less than 50% in [4]; less than 50% in test [5]; less than 50% in test [6]. In addition, the inhibition in test [7], in test [10], in test [11], in test [12], in test [13] and in [15] was less than 50% in each case. The inhibition is less than 50% in [16]; less than 50% in test [17]; less than 50% in test [18]; 50% in test [19]; less than 50% in [20]. This compound also displayed an IC50 in [8] of more than 10000 nM. Moreover, the Ki is 2.8 nM in [9] and more than 500 nM in test [14].

As for `CS(=O)(=O)N1CCN(Cc2nc3c(N4CCOCC4)nc(-c4cccc5[nH]ncc45)cn3c2Br)CC1`, the inhibition in test [1] was less than 50%; in test [2], less than 50%; in test [3], 50%; in test [4], less than 50%; in [5] it was less than 50%; in test [6], less than 50%. The inhibition in test [7], in test [10], in test [11], in test [12], in [13] and in [15] was less than 50% throughout. The inhibition in [16] is less than 50%; in test [17] it was less than 50%; in [18], less than 50%; in test [19], 50%; in test [20] it was less than 50%. The compound further came in with an IC50 in test [8] of more than 10000 nM. The values for the Ki in test [9] and in [14] were 8 nM and more than 500 nM, respectively.

With `CNC(=O)c1cn2cc(-c3cccc4[nH]ncc34)nc(N3CCOCC3)c2n1`, the inhibition in test [1] is less than 50%; in [2] it was less than 50%; in test [3], 50%; in [4], less than 50%; in [5] it was less than 50%; in test [6] it was less than 50%. Further, the inhibition in test [7], in test [10], in test [11], in test [12], in test [13] and in [15] was less than 50% in each case. In addition, the inhibition in [16] is less than 50%; in test [17], less than 50%; in test [18], less than 50%; in test [19], 50%; in test [20], less than 50%. The IC50 in test [8] was more than 10000 nM. Moreover, the Ki in test [9] is 17.1 nM; in [14], more than 500 nM.

For `O=C(NCCN1CCOCC1)c1cn2cc(-c3cccc4[nH]ncc34)nc(N3CCOCC3)c2n1`, the inhibition in test [1] is less than 50%; in test [2], less than 50%; in test [3], 50%; in test [4], less than 50%; in test [5], less than 50%; in test [6] it was less than 50%. The inhibition in test [7], in test [10], in test [11], in [12], in test [13] and in test [15] was less than 50% each time. In addition, the inhibition was less than 50% in test [16]; less than 50% in [17]; less than 50% in [18]; 50% in test [19]; less than 50% in [20]. In [8], this compound came in with an IC50 of more than 10000 nM. Besides, the results for the Ki in test [9] and in test [14] were 6.5 nM and more than 500 nM, respectively.

For the compound `CS(=O)(=O)N1CCN(Cc2cn3c(Cl)c(-c4cccc5[nH]ncc45)nc(N4CCOCC4)c3n2)CC1`, the inhibition was less than 50% in test [1]; less than 50% in test [2]; 50% in [3]; less than 50% in [4]; less than 50% in [5]; less than 50% in test [6]. The inhibition in test [7], in test [10], in [11], in test [12], in test [13] and in [15] was less than 50% each time. Moreover, the inhibition is less than 50% in [16]; less than 50% in test [17]; less than 50% in [18]; 50% in test [19]; less than 50% in test [20]. The IC50 in test [8] was more than 10000 nM. In addition, the Ki in [9] is 65 nM; in [14], more than 500 nM.

Take `CN(C)CCCNC(=O)c1cn2cc(-c3cccc4[nH]ncc34)nc(N3CCOCC3)c2n1`: the inhibition in test [1] was less than 50%; in test [2], less than 50%; in test [3] it was 50%; in [4] it was less than 50%; in test [5], less than 50%; in test [6], less than 50%. Besides, the inhibition in test [7], in [10], in test [11], in test [12], in test [13] and in [15] was less than 50% in each case. The inhibition is less than 50% in [16]; less than 50% in test [17]; less than 50% in test [18]; 50% in [19]; less than 50% in test [20]. The IC50 in test [8] was more than 10000 nM. Besides, the values for the Ki in [9] and in [14] were 3.6 nM and more than 500 nM, respectively.

`CS(=O)(=O)N1CCN(Cc2cn3cc(-c4cccc5[nH]ncc45)nc(N4CCOCC4)c3n2)CC1`: the inhibition in [1] is less than 50%; in [2] it was less than 50%; in test [3] it was 50%; in test [4] it was less than 50%; in test [5] it was less than 50%; in test [6], less than 50%. The inhibition in test [7], in test [10], in [11], in test [12], in test [13] and in [15] was less than 50% in each case. Besides, the inhibition in test [16] was less than 50%; in test [17] it was less than 50%; in test [18], less than 50%; in test [19], 50%; in test [20] it was less than 50%. Moreover, the IC50 in test [8] was more than 10000 nM. For the same compound, the Ki in test [14] is more than 500 nM.
